Rows were chosen to be rich in hits. Some 4.3% of all compounds tested hit in one or more screens of this group.
STAT1 activator – activators of IFN-gamma induced STAT1 signaling. NIH 3T3 STAT1-luciferase reporter, luminescence; 100% = IFN-gamma alone, no compound. activation (% of control), % at 5.5 µM. 200,000 tested, 2.6% active. AID 932;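 active = activation above the screen-wide mean activation plus 3 SD, cut at about 130% in these data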;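 note: raw ratio to IFN-gamma control signal so 100% means no change and 0% no light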
STAT3 act – activators of IL-6 induced STAT3 signaling; U3A cells, IL-6 STAT3-luciferase reporter, luminescence; 100% = signal with IL-6 EC80 alone; activation (% of control), % at 5.6 µM; 190,000 tested, 0.91% active; AID 871;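 active = activation above the screen-wide mean of compound activation plus 3 SD, cut at about 130% in these data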;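 note: 0% = background luminescence of wells with medium and substrate only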
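Test system: Human STAT1-deficient U3A cells with stable STAT3-luciferase reporter | Also added: Interleukin-6, 33 ng/mL | Timing: Compound pre-incubation 1 h before IL-6, then 6 h stimulation at 37 °C | Technique: Luciferase reporter luminescence | Read-out: Percent of IL-6-only median luminescence | Benchmarks: IL-6-only wells as 100% reference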
STAT1 blocker – STAT1 signaling inhibition; AID 920; NIH 3T3 STAT1-luciferase reporter, IFN-gamma, luminescence; inhibition, % at 5.5 µM; 200,000 tested, 0.35% active;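 active = inhibition above a set limit, the mean inhibition across all tested compounds plus 3 SD, cut at about 34% in these data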;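 note: 0% = IFN-gamma with DMSO and 100% = IFN-gamma with 300 µM nifuroxazide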
STAT3 blocker – STAT3 signaling inhibition | U3A cells, IL-6 STAT3-luciferase reporter, luminescence; host cell line lacks STAT1 | inhibition, % at 5.5 µM | 190,000 tested, 0.89% active;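 active = inhibition above the mean inhibition across all screened compounds plus 3 SD, cut at about 44% in these data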;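 note: 0% = DMSO only wells and 100% = 100 µM nifuroxazide control wells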
STAT1 act conf – STAT1 activation, confirmation assay. shares compounds with STAT1 activator. NIH 3T3 STAT1-luciferase reporter, IFN-gamma potentiation, luminescence; 100% = IFN-gamma EC80 alone, no compound. activation (% of control), % at 5.7 µM. 1,200 tested, 97% active. AID 1262;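 active = activation above a set limit carried over from the earlier primary STAT1 screen, cut at about 140% in these data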;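 note: simple ratio to median IFN-gamma plus DMSO wells so 0% means no light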
NFkB act – NF-kappaB activation in STAT1 activator counter-screen. shares compounds with STAT1 activator. HEK293T NF-kB luciferase reporter, TNF-alpha stimulated, luminescence; 100% = TNF-alpha with vehicle only. activation (% of control), % at 5.7 µM. 1,200 tested, 43% active;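 active = activation above the mean of solvent-only control wells plus 3 SD, set per campaign, cut at about 130% in these data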;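 note: TNF-alpha given at a submaximal dose yielding about 80% of full reporter signal; values are well signal over median control so 100% means no change and 0% no light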
STAT3 act 2 – activates human STAT3, counter-screen to STAT1 activators; shares compounds with STAT1 activator; U3A cells STAT3-luciferase reporter, IL-6, luminescence; cells lack STAT1; 100 = IL-6 alone, no compound effect; activation (% of control), % at 5.7 µM; 1,200 tested, 46% active; AID 1316;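 active = activation above the solvent-only control well mean plus 3 SD, set per plate batch, cut at about 110% in these data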;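 note: 0% = no luminescence and 100% = median IL-6 plus DMSO wells; higher means more STAT3 reporter activation so hits are non-selective activators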
Starred values were filed as active, the others as inactive; nt = no result given.

SMILES	STAT1 activator	STAT3 act	STAT1 blocker	STAT3 blocker	STAT1 act conf	NFkB act	STAT3 act 2
CCCCCCNCc1c(F)cccc1Cl	103	94	-3	7	nt	nt	nt
COc1ccc(CNn2c(-c3ccccc3F)nc3ccccc3c2=O)cc1OC	101	100	-3	2	nt	nt	nt
CC(=O)Oc1ccc(C(=O)Nc2cc(NC(=O)c3ccc(OC(C)=O)cc3)cc(C(=O)NC(C)(C)C)c2)cc1	103	108	-3	-9	nt	nt	nt
C=CCSc1nncn1/N=C/c1ccc(OC)cc1	184*	125	-92	-25	201*	146*	133*
O=C(CSc1ccc2ccccc2c1)Nc1ccc(S(=O)(=O)Nc2nccs2)cc1	105	97	-5	3	nt	nt	nt
Nc1nc(CSc2nc3ccccc3[nH]2)cs1	112	102	-13	3	nt	nt	nt
Cc1ccc2cc(CCNC(=O)c3ccco3)c(=O)[nH]c2c1C	156*	104	-64	-6	201*	138*	121*
COc1ccc(N/C=C\C(=O)c2ccc3c(c2)OCO3)cc1OC	156*	105	-63	-5	171*	132	104
COc1ccc(-n2nc(C(=O)NCC(=O)N3CCN(c4ccccn4)CC3)c3ccccc3c2=O)cc1OC	115	102	-17	4	nt	nt	nt
C=CCn1c(SCC(N)=O)nc2scc(-c3ccc(C)o3)c2c1=O	155*	105	-62	6	202*	138*	129*
COc1ccccc1OCc1cc(-c2ccccc2)no1	161*	106	-69	4	184*	138*	106
O=C1C(C=Nc2ccccc2)=C(O)c2ccccc21	163*	68	-60	39	244*	125	126*
CCn1c(-c2ccccc2)csc1=Nc1ccc(O)cc1	163*	122	-72	-19	172*	114	120*
CCNCCNC(=O)c1c(O)c2ccccc2n(CC)c1=O	91	96	10	11	nt	nt	nt
Nc1nc2ccccc2n1/N=C/c1ccc(-c2ccccc2)o1	155*	84	-61	22	160*	121	99
CC1=CC(=C2C(=O)c3ccccc3C2=O)C=C(C)N1Cc1ccco1	165*	90	-71	14	178*	134*	109
O=[N+]([O-])c1ccc(F)cc1OCc1nc(-c2cccs2)no1	172*	106	-81	4	203*	145*	120*
Cc1occc1C(=O)Nc1nnc(-c2cccs2)s1	157*	112	-63	-8	194*	131	112*
COc1cccc(-c2ccc(-c3noc(-c4ccccc4F)n3)c(OC)n2)c1	105	93	-5	7	nt	nt	nt
N=c1oc2cc(O)ccc2cc1C(=O)Nc1nc2ccccc2s1	168*	127	-75	-39	195*	112	152*
CN1CCS/C1=C\C=C1/SC(=S)N(CC(=O)O)C1=O	97	91	1	12	nt	nt	nt
COC(=O)CC1C(=O)NCCN1C(=O)CSc1nnnn1-c1ccc(Cl)cc1 (stereo unspecified)	104	103	-5	-1	nt	nt	nt
Cc1ccc2[nH]c(-c3ccccc3)cc(=O)c2c1	126	88	-29	15	nt	nt	nt
COc1ccccc1/C=C/C(=O)Nc1ccc2c(c1)CCC2	161*	108	-66	-12	197*	147*	112*
Cc1nc2c(ccc3nc(NC(=O)c4ccc5c(c4)OCCO5)sc32)s1	168*	72	-75	35	230*	129	104
SMILES	STAT1 activator	STAT3 act	STAT1 blocker	STAT3 blocker	STAT1 act conf	NFkB act	STAT3 act 2
O=C(N=Nc1c(O)n(Cc2ccccc2)c2ccccc12)c1ccc(O)cc1	161*	109	-68	-8	217*	111	118*
COc1ccccc1OCC(=O)/C=C1/N(C)c2ccccc2C1(C)C	85	92	15	17	nt	nt	nt
COc1ccc(CCN(C)C(=O)CCc2nnc(-c3ccccc3)o2)cc1OC	159*	118	-63	-14	166*	122	116*
Cc1cccc(N=C/C(C(=O)C(F)(F)F)=C(\O)c2ccco2)c1	163*	99	-70	7	173*	132	123*
O=C(Nc1nc2nccc(-c3ccccc3)n2n1)c1ccc(F)cc1	89	92	12	12	nt	nt	nt
COc1ccc(/C=C/C(=O)Nc2ccccc2)cc1OC	152*	95	-53	10	163*	126	104
O/N=C/c1ccc(OCc2ccccc2F)c(Cl)c1	156*	91	-61	12	202*	130	127*
CCNC(=O)NC(=O)C(C)Sc1nc2ccccc2n1CC(C)C (stereo unspecified)	98	94	2	12	nt	nt	nt
C/C(=N\NC(=O)c1c(Br)c(C)nn1C)c1ccc(NC(=O)c2ccoc2C)cc1	120	99	-22	2	nt	nt	nt
O=[N+]([O-])c1ccccc1OCCCn1cnc2ccccc21	169*	104	-79	0	188*	132	106
Clc1ccc(/C=N/Nc2ncnc3ccccc23)cc1Cl	158*	127	-63	-26	208*	151*	135*
CN(C)CCN(C(=O)c1ccc(N2C(=O)CCC2=O)cc1)c1nc2cc3c(cc2s1)OCCO3	109	100	-13	5	nt	nt	nt
Cc1ccc2nc(-c3ccc(NC(=O)CCN4C(=O)c5ccccc5C4=O)cc3)sc2c1	160*	71	-66	31	153*	99	60
O=C(N/N=C/c1cccs1)c1cncc(Br)c1	105	95	-5	10	nt	nt	nt
CC(=O)Nc1ccc(C(=O)NCCc2ccccc2)cc1	111	108	-9	-12	nt	nt	nt
CCOC(=O)c1c(C)nc2c3ccccc3ccn12	153*	114	-57	-12	202*	131	120*
COc1ccc(NC(=O)Nc2ccc(Br)cn2)cc1	169*	97	-74	3	160*	120	91
O=C(Nc1nc(-c2nc3ccccc3s2)cs1)C1CC1	162*	95	-65	6	227*	128	117*
O=C(O)CCCCCCCCCCCc1ccccc1	105	110	-7	-10	nt	nt	nt
O=C(N/N=C/c1c(Cl)cccc1Cl)c1cccc(F)c1	113	98	-15	13	nt	nt	nt
COc1ccccc1-c1noc(-c2ccncc2)n1	119	95	-21	5	nt	nt	nt
O=c1c(-c2ccc(Br)cc2)[n+]([O-])c2ccccc2n1OCc1ccccn1	99	79	-2	29	nt	nt	nt
Cc1cccc(NC(=O)Nc2cccc(F)c2)n1	125	100	-27	6	nt	nt	nt
O=C(NCc1ccccc1)c1cccc(COc2ccccc2Cl)c1	108	115	-9	-11	nt	nt	nt
COc1ccc(OC)c(C2(O)CSC(=Nc3cccnc3)N2Cc2ccco2)c1 (stereo unspecified)	85	86	17	24	nt	nt	nt

Source: PubChem
